A selection: hits, their analogues and other compounds. The true share with any hit is near 5.1%.
Ecoli WT expand – E. coli BW25113 growth inhibition, expanded screen; AID 710; 98,000 compounds, 0.15% hits; growth inhibition, % at 100 µM; OD600 absorbance;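 active = growth inhibition above about 50% at one test dose, limit read from the data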;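 note: growth measured after 20 h incubation at 37 °C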
BAP1 block – human BAP1 deubiquitinase inhibition; Q92560; calls only at 20 µM; AID 436; recombinant BAP1, Ub-AMC hydrolysis fluorescence kinetic; active compounds read low; 72,000 compounds, 0.48% hits;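 active = activity remaining at or below 50% of control, provided the compound also passes the data quality filters; inactive = the rest, including low values that fail the filters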;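 note: 100% = DMSO wells rate and 0% = substrate alone blank rate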
Target sequence (Q92560 whole entry, looked up): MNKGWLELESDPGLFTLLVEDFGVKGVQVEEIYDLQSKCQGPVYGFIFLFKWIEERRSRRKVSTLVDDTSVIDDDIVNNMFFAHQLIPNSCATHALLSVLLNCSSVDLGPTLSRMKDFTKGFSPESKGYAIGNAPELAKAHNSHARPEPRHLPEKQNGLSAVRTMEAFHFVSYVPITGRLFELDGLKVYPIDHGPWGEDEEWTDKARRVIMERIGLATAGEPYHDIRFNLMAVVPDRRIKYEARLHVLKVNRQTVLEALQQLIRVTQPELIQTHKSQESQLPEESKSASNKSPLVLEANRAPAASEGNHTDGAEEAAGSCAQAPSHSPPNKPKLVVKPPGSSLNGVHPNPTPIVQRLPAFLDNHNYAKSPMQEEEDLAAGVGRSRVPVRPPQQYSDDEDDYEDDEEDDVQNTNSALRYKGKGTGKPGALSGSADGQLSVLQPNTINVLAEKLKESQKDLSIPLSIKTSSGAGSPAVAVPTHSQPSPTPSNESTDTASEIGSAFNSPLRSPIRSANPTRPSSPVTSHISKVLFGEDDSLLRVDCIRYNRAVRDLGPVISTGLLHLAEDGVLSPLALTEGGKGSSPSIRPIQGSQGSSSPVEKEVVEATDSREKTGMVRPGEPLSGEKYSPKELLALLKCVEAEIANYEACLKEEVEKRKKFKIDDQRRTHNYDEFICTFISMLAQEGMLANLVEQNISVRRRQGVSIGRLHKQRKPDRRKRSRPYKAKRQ
M1 agonist – agonists of M1 muscarinic receptor. 64,000 compounds, 3% hits. CHO-M1 cells, Fluo-4 calcium fluorescence, agonist mode; active compounds read high. AID 626. B-score at 10 µM;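 active = fluorescence rise, raw or as B-score row- and column-corrected plate score, outside the 99.7% band of its plate's samples, either direction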
tolC growth inh – growth inhibitors of E. coli BW25113 tolC mutant | OD615 | growth inhibition, % at 10 µM (by protocol) | 65,000 compounds, 2.2% hits;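 active = growth inhibition at or above a cutoff equal to the mean over every tested compound plus 3 SD, cut at about 60% in these data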;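 note: growth measured after 20 h incubation at 37 °C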
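Test system: E. coli BW25113 ΔtolC::kan bacteria | Medium: Kanamycin-containing LB broth (50 µg/mL) | Dosing: One dose of 10 µM final | Times: 20 h incubation with compound, 37 °C | Detection: Optical density read at 615 nm | Read-out basis: Percent growth inhibition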
Hsp90 inh – displaces geldanamycin probe from tumor Hsp90; 64,000 compounds, 0.35% hits; P07900; NCI-N417 lysate Hsp90, Cy3B-geldanamycin FP displacement; inhibition, % at 30 µM;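 active = inhibition above 50%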;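 note: 0% = tracer plus lysate wells and 100% = tracer alone without lysate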
M1 antagonist – blocks the rat M1 muscarinic receptor response to acetylcholine; AID 628; 64,000 compounds, 3.4% hits; CHO-M1 cells, Fluo-4 calcium, ACh EC80 antagonist mode; active compounds read low; B-score at 10 µM; P08482;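 active = calcium fluorescence response, raw or row-and-column corrected B-score, differing from the plate sample mean either way at a set confidence level, mostly lower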
M1 antag confirm – confirmation of rat M1 muscarinic receptor antagonists; shares compounds with M1 antagonist; CHO-M1 cells, Fluo-4 calcium, ACh EC80 antagonism; active compounds read low; 1,700 compounds, 43% hits; AID 677; calcium response (max-min fluorescence) at 10 µM;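 active = calcium response below the same-plate mean of wells given acetylcholine alone at its 80%-effect dose, minus 3 SD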;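 note: raw fluorescence intensity difference in arbitrary instrument units and not normalized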
mGluR4 antag – mGluR4 (human) activity, M1 antagonist secondary assay. shares compounds with M1 antagonist. CHO-mGluR4 calcium flux, Fluo-4 fluorescence, glutamate EC80; active compounds read low. fluorescence response (max-min) at 10 µM. 1,700 compounds, 0.9% hits. AID 678;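 active = fluorescence response below the plate's average for near-maximal glutamate wells, less 3 SD of those wells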;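 note: raw unnormalized fluorescence span taken in the window right after glutamate addition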
An asterisk follows results filed as active; i = inactive; . = no result shown; ! = not active in a repeat.

SMILES | Ecoli WT expand | BAP1 block | M1 agonist | tolC growth inh | Hsp90 inh | M1 antagonist | M1 antag confirm | mGluR4 antag
CCCCc1ccc(NC(=O)CCOc2ccccc2)cc1 | . | i | . | . | . | . | . | .
CC1CCc2nc(NC(=O)CN3CCOCC3)sc2C1 (stereo not given) | 7.0 | i | 0.92 | 4.8 | -1.0 | -4.02* | 666 | 198
O=C(NC1CCCCCC1)C1CCN(c2nc3ccccc3o2)CC1 | -14.0 | i | -0.207 | -10.1 | 4.1 | -2.76 | . | .
O=C(NC1CCCCC1)n1c(=O)oc2ccccc21 | 8.0 | i | -0.149 | -14.2 | 2.7 | -14.6* | 703 | 207
Cc1ccc(OCCCn2c(=O)sc3ccccc32)cc1 | -4.0 | . | . | . | . | . | . | .
N#C/C(=C(/O)CSc1nnc(Cc2cccs2)n1C1CCCCC1)c1nc2ccccc2[nH]1 | -3.0 | . | -0.496 | 26.0 | . | -1.02 | . | .
CC(C)NC[C@H](O)c1ccc(O)c(O)c1 | . | i | . | . | 31.6 | . | . | .
CCN(CC)C(=O)C1CCCN(Cc2ccc3c(c2)OCO3)C1 (stereo not given) | -3.0 | . | . | . | . | . | . | .
CN(CCCn1c(=S)[nH]c2ncccc2c1=O)Cc1ccccc1 | -4.0 | i | -1.07 | -6.8 | 0.0 | -3.3* | 471 | 221
CCOC(=O)C(C)Sc1nc2c(c(=O)[nH]c(=O)n2C)n1C (stereo not given) | . | i | . | . | . | . | . | .
CC(C)n1c(=N)c(C(=O)NCCc2ccccc2)cc2c(=O)n3ccccc3nc21 | 3.0 | . | 4.11 | 3.6 | -1.2 | -4.05* | 445* | 247
COc1ccc(OC)c(S(=O)(=O)NCCC2=CCCCC2)c1 | 9.0 | i | 1.2 | 22.0 | -10.0 | -2.67* | 441* | 229
O=C(C1CCN(S(=O)(=O)c2cccc3cccnc23)CC1)N1CCCC1 | 6.0 | i | 0.303 | -7.4 | 0.3 | 0.0539 | . | .
Cc1ccnc(NS(=O)(=O)c2ccc(N3C(=O)C4CC=CCC4C3=O)cc2)n1 (stereo not given) | . | i | . | . | . | . | . | .
COCCn1c(C23CC4CC(CC(C4)C2)C3)n[nH]c1=S | 3.0 | i | 0.984 | 24.7 | 0.4 | -2.83* | 610 | 257
O=C(Nc1ccccc1C(=O)NCc1ccco1)NC1CCCCC1 | 6.0 | . | -0.038 | -0.3 | . | -3.12* | 639 | 243
COc1ccc2cc(CN(Cc3cccnc3)S(=O)(=O)c3ccccc3)c(=O)[nH]c2c1 | 4.0 | . | 0.94 | 3.8 | -6.1 | -2.44* | 591 | 242
Cc1ccc(NCN2C(=O)C3CC=C(Cl)CC3C2=O)cc1 (stereo not given) | 6.0 | . | . | . | . | . | . | .
CCOc1ccc2nc(N3CCC(C(=O)N4CCN(c5ccccn5)CC4)CC3)sc2c1 | -7.0 | i | 0.867 | 11.8 | 1.4 | -2.38* | 411 | 198
CCOC(=O)c1ccc(NC(=O)CSc2nccn2C)cc1 | 7.0 | i | -0.227 | 3.3 | -0.9 | -3.29* | 623 | 229
Cc1nn(CC(=O)NCC#N)c(C)c1[N+](=O)[O-] | . | i | . | . | . | . | . | .
C=CCNC(=O)C(C#N)c1nc2ccccc2nc1N1CCCCCC1 (stereo not given) | -6.0 | i | 1.58 | 13.5 | -8.5 | -2.76* | 603 | 274
CCN(CC)CCN1C(=O)C2C3c4ccccc4C(c4ccccc43)C2C1=O (stereo not given) | 1.0 | i | -0.00387 | -5.7 | -5.7 | -3.58* | 561 | 271
CCCC(N)CCCCCC(=O)O (stereo not given) | -4.0 | i | -0.0258 | -18.5 | 0.5 | -0.594 | . | .
Brc1ccc(-c2cnc3n2CCCC3)cc1 | 30.0 | i | -0.539 | 25.2 | 4.3 | -3.02* | 288* | 240
SMILES | Ecoli WT expand | BAP1 block | M1 agonist | tolC growth inh | Hsp90 inh | M1 antagonist | M1 antag confirm | mGluR4 antag
COc1ccc(-c2noc(CN(C)S(=O)(=O)c3ccccc3)n2)cc1OC | . | i | -0.51 | -13.6 | 1.2 | -0.362 | . | .
CCN=C(NCC)SC1CC(=O)N(c2cccc(OC)c2)C1=O (stereo not given) | -2.0 | i | 2.16 | 7.7 | -1.7 | -0.507 | . | .
O=C(CCSc1nc(-c2ccco2)cc(C(F)(F)F)n1)N1CCN(c2ccccc2)CC1 | -15.0 | i | 0.354 | 29.9 | 1.5 | -3.82* | 668 | 189
COC(=O)c1ccccc1NC(=O)NCC1CCCO1 (stereo not given) | 3.0 | . | 0.00332 | -26.7 | -2.5 | -1.9* | 469 | 237
CCOC(=O)C1CCN(S(=O)(=O)c2cccc(-c3cn4cc(Cl)ccc4n3)c2)CC1 | -9.0 | . | . | . | . | . | . | .
OCCCc1nc2cc3ccccc3cc2[nH]1 | . | i | . | . | . | . | . | .
CCN(CC)C(=O)C1CCCN(Cc2ccc(F)c(F)c2)C1 (stereo not given) | -2.0 | i | 0.828 | -9.8 | -4.2 | -4.11* | 649 | 256
Cc1ccccc1NC(=O)CN(c1cccc([N+](=O)[O-])c1)S(=O)(=O)c1ccccc1 | . | i | . | . | . | . | . | .
Cc1ccc(-n2nnc3c(SCC(=O)NCC4CCCO4)ncnc32)cc1 (stereo not given) | 7.0 | i | 1.52 | 4.5 | 3.1 | -2.39* | 569 | 247
COc1ccc(C=Cc2ccc(OC)cc2)cc1 | . | i | . | . | . | . | . | .
CN(C1CCCCC1)S(=O)(=O)c1ccc(-n2cnnn2)cc1 | -7.0 | i | 0.807 | -21.6 | -1.1 | -2.09* | 610 | 243
N=c1c(C(=O)NCc2ccco2)cc2c(=O)n3ccccc3nc2n1Cc1ccccc1 | -13.0 | . | -0.0835 | 25.3 | -5.0 | -2.96* | 589* | 206
CC1=C(C(=O)OCCC(C)C)C(c2ccccc2Cl)NC(=O)N1 (stereo not given) | . | i | . | . | . | . | . | .
O=C(NC12CC3CC(CC(C3)C1)C2)C(F)(F)F | . | i | . | . | . | . | . | .
OC(C#CCN1CCCC1)c1ccccc1 (stereo not given) | 3.0 | i | 0.0507 | 4.3 | 2.9 | -3.04* | 462 | 199
CCn1c(SCC(=O)N2CCCC2)nc2c1c(=O)n(C)c(=O)n2C | 0.0 | i | . | -0.8 | -2.8 | . | . | .
CCC(NC(C)C)C(O)c1ccc(O)c(O)c1 (stereo not given) | . | i | 0.548 | 18.7 | 59.4*! | -14.2* | 632 | 248
CCCN(CCC)CCCNC(=O)c1cc2c(=O)n(C)c3ccccc3c2n1C | -5.0 | i | 0.0522 | 3.2 | -1.9 | -4.38* | 441* | 243
CCCCN(CC)CCNC(=O)c1cc2c(=O)n(C)c3ccccc3c2n1C | 0.0 | i | -0.0484 | 12.7 | -4.1 | -4.25* | 412* | 229

Screening data as filed in PubChem BioAssay.
